Laboratory results: ChEMBL document CHEMBL1138056, “Potent benzimidazole sulfonamide protein tyrosine phosphatase 1B inhibitors containing the heterocyclic (S)-isothiazolidinone phosphotyrosine mimetic” (J Med Chem, 2006)

Assays:
[1] = biological target: T1, Tyrosine-protein phosphatase non-receptor type 1 (Homo sapiens, UniProt P18031); test: Inhibition of PTP1B by pNPP assay
T1 sequence (P18031 whole entry): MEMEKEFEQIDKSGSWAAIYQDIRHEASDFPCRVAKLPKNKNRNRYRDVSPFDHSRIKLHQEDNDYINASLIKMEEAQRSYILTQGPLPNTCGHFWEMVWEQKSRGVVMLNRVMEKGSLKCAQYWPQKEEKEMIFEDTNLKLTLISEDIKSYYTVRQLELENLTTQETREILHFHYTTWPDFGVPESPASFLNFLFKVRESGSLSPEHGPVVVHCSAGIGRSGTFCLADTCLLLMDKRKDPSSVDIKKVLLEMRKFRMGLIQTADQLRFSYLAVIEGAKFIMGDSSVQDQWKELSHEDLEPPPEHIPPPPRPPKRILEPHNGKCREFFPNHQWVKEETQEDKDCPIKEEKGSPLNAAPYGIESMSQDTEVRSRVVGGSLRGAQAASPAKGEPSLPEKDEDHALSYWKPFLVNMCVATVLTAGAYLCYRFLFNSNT

[2] = Permeability across Caco-2 cell membrane; type: ADME, cell-based; details: human, read-out: permeability
[3] = biological target: T2, Tyrosine-protein phosphatase non-receptor type 1 (Homo sapiens) (UniProt P18031); test: Increase in phosphorylation level of human insulin receptor transfected in HEK293 cells at 80 uM; type: functional, cell-based
T2 sequence (whole entry): T1 sequence (P18031 whole entry)
Summary of the method: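 HEK293-MSR cells cotransfected with full-length human PTP1B and insulin receptor plasmids, attached 24 h, then treated 16 h in serum-free DMEM (0.4% DMSO final). Lysed on ice; IR phosphorylated at Y1162/Y1163 measured by ELISA and normalized to total protein (BCA). Expressed as fold shift; averages of triplicates from the same day.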

Structure (SMILES)	IC50 [1] [nM]	Papp [2] [×10⁻⁶ cm/s]	Activity [3]
O=C1CC(c2ccc(CC(NS(=O)(=O)c3ccc(Cl)cc3)c3nc4ccccc4[nH]3)cc2)S(=O)(=O)N1 (stereo not given)	110	–	–
O=C1CC(c2ccc(CC(NS(=O)(=O)c3ccc(-c4ccccc4)cc3)c3nc4c(O)cccc4[nH]3)cc2)S(=O)(=O)N1 (stereo not given)	240	–	–
O=C(CCc1ccccc1)N[C@@H](Cc1ccc([C@@H]2CC(=O)NS2(=O)=O)cc1)c1nc2ccccc2[nH]1	600	–	–
O=C1CC(c2ccc(CC(NS(=O)(=O)c3cc(Cl)cc(Cl)c3)c3nc4ccccc4[nH]3)cc2)S(=O)(=O)N1 (stereo not given)	51	–	–
COC(=O)c1ccc2[nH]c(C(Cc3ccc(C4CC(=O)NS4(=O)=O)cc3)NS(=O)(=O)c3ccc(-c4ccccc4)cc3)nc2c1 (stereo not given)	150	–	–
Cc1ccc2[nH]c(C(Cc3ccc(C4CC(=O)NS4(=O)=O)cc3)NS(=O)(=O)c3ccc(-c4ccccc4)cc3)nc2c1 (stereo not given)	140	–	–
COc1cccc(S(=O)(=O)NC(Cc2ccc(C3CC(=O)NS3(=O)=O)cc2)c2nc3ccccc3[nH]2)c1 (stereo not given)	48	–	–
Cc1ccc(S(=O)(=O)NC(Cc2ccc(C3CC(=O)NS3(=O)=O)cc2)c2nc3ccccc3[nH]2)cc1 (stereo not given)	80	–	–
O=C1CC(c2ccc(CC(NS(=O)(=O)c3cccc(Cl)c3Cl)c3nc4ccccc4[nH]3)cc2)S(=O)(=O)N1 (stereo not given)	240	–	–
O=C1CC(c2ccc(CC(NS(=O)(=O)c3ccc(C(F)(F)F)cc3)c3nc4ccccc4[nH]3)cc2)S(=O)(=O)N1 (stereo not given)	51	–	–
N#Cc1ccc(S(=O)(=O)NC(Cc2ccc(C3CC(=O)NS3(=O)=O)cc2)c2nc3ccccc3[nH]2)cc1 (stereo not given)	63	–	–
O=C1C[C@@H](c2ccc(C[C@H](NS(=O)(=O)c3ccccc3)c3nc4ccccc4[nH]3)cc2)S(=O)(=O)[N-]1.[Na+]	32	0.4	1
O=C1C[C@@H](c2ccc(C[C@H](NS(=O)(=O)c3ccccc3)c3nc4ccccc4[nH]3)cc2Cl)S(=O)(=O)[N-]1.[Na+]	50	< 0.1	1
O=C1CC(c2ccc(CC(NS(=O)(=O)c3cc(F)cc(F)c3)c3nc4ccccc4[nH]3)cc2)S(=O)(=O)N1 (stereo not given)	72	–	–
O=C1CC(c2ccc(CC(NS(=O)(=O)c3c(F)cccc3F)c3nc4ccccc4[nH]3)cc2)S(=O)(=O)N1 (stereo not given)	160	–	–
O=C1CC(c2ccc(CC(NS(=O)(=O)c3ccccc3Br)c3nc4ccccc4[nH]3)cc2)S(=O)(=O)N1 (stereo not given)	170	–	–
Cc1cc(C[C@H](NS(=O)(=O)c2ccccc2)c2nc3ccccc3[nH]2)ccc1[C@H]1CC(=O)NS1(=O)=O	–	–	1
O=C1CC(c2ccc(CC(NS(=O)(=O)c3ccccc3F)c3nc4ccccc4[nH]3)cc2)S(=O)(=O)N1 (stereo not given)	120	–	–
COc1ccc(S(=O)(=O)NC(Cc2ccc(C3CC(=O)NS3(=O)=O)cc2)c2nc3ccccc3[nH]2)cc1 (stereo not given)	94	–	–

Structure (SMILES)	IC50 [1] [nM]	Papp [2] [×10⁻⁶ cm/s]	Activity [3]
O=C1CC(c2ccc(CC(NS(=O)(=O)c3ccc(Br)cc3)c3nc4ccccc4[nH]3)cc2)S(=O)(=O)N1 (stereo not given)	110	–	–
O=C1CC(c2ccc(CC(NS(=O)(=O)c3cccc(Br)c3)c3nc4ccccc4[nH]3)cc2)S(=O)(=O)N1 (stereo not given)	77	–	–
O=C1CC(c2ccc(CC(NS(=O)(=O)c3ccccc3C(F)(F)F)c3nc4ccccc4[nH]3)cc2)S(=O)(=O)N1 (stereo not given)	130	–	–
O=C1CC(c2ccc(C[C@H](NS(=O)(=O)c3ccccc3)c3nc4ccccc4[nH]3)cc2Br)S(=O)(=O)[N-]1.[Na+] (stereo not given in full)	340	< 0.1	0.7
O=C1CC(c2ccc(CC(NS(=O)(=O)c3ccc(-c4ccccc4)cc3)c3nc4ccccc4[nH]3)cc2)S(=O)(=O)N1 (stereo not given)	80	–	–
O=C1CC(c2ccc(CC(NS(=O)(=O)c3cccc(F)c3)c3nc4ccccc4[nH]3)cc2)S(=O)(=O)N1 (stereo not given)	43	–	–
Cc1cccc(S(=O)(=O)NC(Cc2ccc(C3CC(=O)NS3(=O)=O)cc2)c2nc3ccccc3[nH]2)c1 (stereo not given)	85	–	–
O=C1CC(c2ccc(CC(NS(=O)(=O)c3c(Cl)cccc3Cl)c3nc4ccccc4[nH]3)cc2)S(=O)(=O)N1 (stereo not given)	460	–	–
CC(=O)N[C@@H](Cc1ccccc1)C(=O)N[C@@H](Cc1ccc([C@@H]2CC(=O)NS2(=O)=O)cc1)C(N)=O	240	–	–
Cc1cccc2[nH]c(C(Cc3ccc(C4CC(=O)NS4(=O)=O)cc3)NS(=O)(=O)c3ccc(-c4ccccc4)cc3)nc12 (stereo not given)	190	–	–
O=C1CC(c2ccc(CC(NS(=O)(=O)c3ccccc3Cl)c3nc4ccccc4[nH]3)cc2)S(=O)(=O)N1 (stereo not given)	160	–	–
O=C1CC(c2ccc(CC(NS(=O)(=O)c3ccc(F)cc3)c3nc4ccccc4[nH]3)cc2)S(=O)(=O)N1 (stereo not given)	80	–	–
CS(=O)(=O)N[C@@H](Cc1ccc([C@@H]2CC(=O)NS2(=O)=O)cc1)c1nc2ccccc2[nH]1	590	–	–
O=C1CC(c2ccc(CC(NS(=O)(=O)c3cc(F)ccc3F)c3nc4ccccc4[nH]3)cc2)S(=O)(=O)N1 (stereo not given)	140	–	–
O=C1CC(c2ccc(CC(NS(=O)(=O)c3ccc(-c4ccccc4)cc3)c3nc4cc(Cl)ccc4[nH]3)cc2)S(=O)(=O)N1 (stereo not given)	140	–	–
O=C1CC(c2ccc(CC(NS(=O)(=O)c3ccc(-c4ccccc4)cc3)c3nc4cc(F)ccc4[nH]3)cc2)S(=O)(=O)N1 (stereo not given)	120	–	–
O=C1CC(c2ccc(C[C@H](NS(=O)(=O)c3ccccc3)c3nc4ccccc4[nH]3)cc2F)S(=O)(=O)[N-]1.[Na+] (stereo not given in full)	18	0.2	1.6
O=C1CC(c2ccc(CC(NS(=O)(=O)c3cc(Cl)ccc3Cl)c3nc4ccccc4[nH]3)cc2)S(=O)(=O)N1 (stereo not given)	160	–	–
CC(=O)N[C@@H](Cc1ccc([C@@H]2CC(=O)NS2(=O)=O)cc1)c1nc2ccccc2[nH]1	940	–	–

Structure (SMILES)	IC50 [1] [nM]	Papp [2] [×10⁻⁶ cm/s]	Activity [3]
Cc1cc(C[C@H](NS(=O)(=O)c2cccc(Cl)c2)c2nc3ccccc3[nH]2)ccc1[C@@H]1CC(=O)[N-]S1(=O)=O.[Na+]	76	0.2	1.9
N#Cc1ccccc1S(=O)(=O)NC(Cc1ccc(C2CC(=O)NS2(=O)=O)cc1)c1nc2ccccc2[nH]1 (stereo not given)	45	–	–
COc1ccc2[nH]c(C(Cc3ccc(C4CC(=O)NS4(=O)=O)cc3)NS(=O)(=O)c3ccc(-c4ccccc4)cc3)nc2c1 (stereo not given)	130	–	–
O=C1CC(c2ccc(CC(NS(=O)(=O)c3ccc(-c4ccccc4)cc3)c3nc4cc(C(F)(F)F)ccc4[nH]3)cc2)S(=O)(=O)N1 (stereo not given)	160	–	–
O=C1CC(c2ccc(CC(NS(=O)(=O)c3ccc(F)c(F)c3)c3nc4ccccc4[nH]3)cc2)S(=O)(=O)N1 (stereo not given)	110	–	–
Cc1cc(C[C@H](NS(=O)(=O)c2ccccc2C#N)c2nc3ccccc3[nH]2)ccc1[C@@H]1CC(=O)[N-]S1(=O)=O.[Na+]	18	< 0.1	1.4
O=C1CC(c2ccc(CC(NS(=O)(=O)c3cccc(Cl)c3)c3nc4ccccc4[nH]3)cc2)S(=O)(=O)N1 (stereo not given)	60	–	–
N#Cc1ccc2nc(C(Cc3ccc(C4CC(=O)NS4(=O)=O)cc3)NS(=O)(=O)c3ccc(-c4ccccc4)cc3)[nH]c2c1 (stereo not given)	53	–	–
Cc1cc(C[C@H](NS(=O)(=O)c2ccc(Br)c(C(F)(F)F)c2)c2nc3ccccc3[nH]2)ccc1[C@@H]1CC(=O)[N-]S1(=O)=O.[Na+]	16	< 0.1	2
O=C1CC(c2ccc(C[C@H](NS(=O)(=O)c3cccc(C(F)(F)F)c3)c3nc4cc(Cl)ccc4[nH]3)cc2F)S(=O)(=O)[N-]1.[Na+] (stereo not given in full)	10	0.3	2.3
Cc1cc(C[C@H](NS(=O)(=O)c2ccccc2)c2nc3ccccc3[nH]2)ccc1[C@@H]1CC(=O)[N-]S1(=O)=O.[Na+]	–	0.4	2.8
O=C1CC(c2ccc(CC(NS(=O)(=O)c3cccc(C(F)(F)F)c3)c3nc4ccccc4[nH]3)cc2)S(=O)(=O)N1 (stereo not given)	67	–	–
O=C1C[C@@H](c2ccc(C[C@H](NS(=O)(=O)c3cccc(F)c3)c3nc4ccccc4[nH]3)cc2F)S(=O)(=O)[N-]1.[Na+]	15	< 0.1	1.1
O=C1CC(c2ccc(CC(NS(=O)(=O)c3ccc(Cl)c(Cl)c3)c3nc4ccccc4[nH]3)cc2)S(=O)(=O)N1 (stereo not given)	79	–	–
CC(C)(C)c1cccc2[nH]c(C(Cc3ccc(C4CC(=O)NS4(=O)=O)cc3)NS(=O)(=O)c3ccc(-c4ccccc4)cc3)nc12 (stereo not given)	460	–	–
Cc1ccccc1S(=O)(=O)NC(Cc1ccc(C2CC(=O)NS2(=O)=O)cc1)c1nc2ccccc2[nH]1 (stereo not given)	300	–	–
O=C1CC(c2ccc(CC(NS(=O)(=O)c3ccc(Cl)cc3Cl)c3nc4ccccc4[nH]3)cc2)S(=O)(=O)N1 (stereo not given)	280	–	–
O=C1CC(c2ccc(CC(NS(=O)(=O)c3ccc(F)cc3F)c3nc4ccccc4[nH]3)cc2)S(=O)(=O)N1 (stereo not given)	110	–	–
